Here are results for three molecules from ChEMBL document CHEMBL2010709, “Pinophilins A and B, inhibitors of mammalian A-, B-, and Y-family DNA polymerases and human cancer cell proliferation” (J Nat Prod, 2012).

In assay [1] the target is DNA-directed DNA/RNA polymerase mu (Homo sapiens, UniProt Q9NP87). The experiment in a line: Inhibition of human His-tagged recombinant DNA polymerase mu expressed in Escherichia coli BL21 assessed as inhibition of incorporation of dTTP into poly(dA)/oligo(dT)18 after 60 mins. An outline of the steps: (§1)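 Compound in DMSO was sonicated for 30 s, then held with enzyme (0.05 units final) at 0 °C for 10 min in 50 mM Tris-HCl pH 7.5, 1 mM DTT, 50% glycerol, 0.1 mM EDTA. The mixture was added to the standard reaction mix with poly(dA)/oligo(dT)18 (A/T = 2/1) and dTTP, 37 °C, 60 min. Activity was relative to no-inhibitor control; mean ± SE, three independent experiments.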
Sequence of DNA-directed DNA/RNA polymerase mu (Q9NP87 whole entry): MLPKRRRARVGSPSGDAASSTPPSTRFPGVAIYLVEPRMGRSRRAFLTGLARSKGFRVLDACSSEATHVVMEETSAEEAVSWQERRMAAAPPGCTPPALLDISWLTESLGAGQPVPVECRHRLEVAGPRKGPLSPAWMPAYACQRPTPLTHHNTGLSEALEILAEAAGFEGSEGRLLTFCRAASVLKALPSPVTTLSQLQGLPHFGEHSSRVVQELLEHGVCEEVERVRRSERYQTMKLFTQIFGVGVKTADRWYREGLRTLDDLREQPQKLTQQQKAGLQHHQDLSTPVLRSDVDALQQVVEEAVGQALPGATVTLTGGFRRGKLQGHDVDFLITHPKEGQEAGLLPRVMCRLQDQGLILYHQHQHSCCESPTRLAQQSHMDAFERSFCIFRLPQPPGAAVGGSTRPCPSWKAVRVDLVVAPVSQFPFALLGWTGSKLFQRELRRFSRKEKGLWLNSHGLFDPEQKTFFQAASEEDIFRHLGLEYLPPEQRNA

Assay [2] deals with T1, DNA-directed DNA polymerase (Enterobacteria phage T4, UniProt P04415).
T1 sequence (P04415 whole entry): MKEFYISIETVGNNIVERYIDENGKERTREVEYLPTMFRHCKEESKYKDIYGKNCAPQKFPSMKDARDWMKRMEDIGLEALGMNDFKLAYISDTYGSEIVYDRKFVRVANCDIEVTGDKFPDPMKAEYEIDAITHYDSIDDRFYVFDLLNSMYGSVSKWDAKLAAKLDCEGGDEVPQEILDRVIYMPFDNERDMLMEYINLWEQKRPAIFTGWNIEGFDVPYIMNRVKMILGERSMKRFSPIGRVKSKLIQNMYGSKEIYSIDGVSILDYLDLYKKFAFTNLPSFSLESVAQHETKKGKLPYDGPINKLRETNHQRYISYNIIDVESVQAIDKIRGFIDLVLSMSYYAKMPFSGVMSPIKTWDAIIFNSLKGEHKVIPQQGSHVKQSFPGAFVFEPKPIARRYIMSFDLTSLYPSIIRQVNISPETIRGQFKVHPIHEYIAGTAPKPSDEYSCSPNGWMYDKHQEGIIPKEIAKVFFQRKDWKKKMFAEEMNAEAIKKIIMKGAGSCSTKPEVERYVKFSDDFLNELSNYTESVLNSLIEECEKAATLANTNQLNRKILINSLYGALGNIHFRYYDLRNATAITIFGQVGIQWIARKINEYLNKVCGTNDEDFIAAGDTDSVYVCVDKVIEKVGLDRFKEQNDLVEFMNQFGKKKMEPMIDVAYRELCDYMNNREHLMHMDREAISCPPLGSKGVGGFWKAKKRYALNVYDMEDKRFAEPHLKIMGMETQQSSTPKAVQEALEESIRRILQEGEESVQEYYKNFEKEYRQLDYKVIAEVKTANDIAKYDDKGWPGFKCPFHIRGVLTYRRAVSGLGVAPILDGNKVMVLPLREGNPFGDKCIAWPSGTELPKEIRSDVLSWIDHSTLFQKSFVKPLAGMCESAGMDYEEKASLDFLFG
In words: Inhibition of T4 bacteriophage DNA polymerase assessed as inhibition of incorporation of dTTP into poly(dA)/oligo(dT)18 after 60 mins. Details: species or system Tequatrovirus T4. An outline of the steps:
as §1

A further assay relates to A549. In words: Growth inhibition of human A549 cells after 24 hrs by WST-1 assay. The format is functional. Conditions: A549, 24 h. An outline of the steps: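 Cancer cells were grown in McCoy's 5A with 10% FBS and penicillin/streptomycin, 37 °C, 5% CO2. Cells were seeded at 1 × 10^4 per well, cultured 12 h, then given compound (10 mM DMSO stock diluted in medium, 0.5% DMSO) for 24 h. WST-1 was added for 4 h and absorbance read at 450/630 nm. GI50 given as mean ± SE, five independent experiments.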
A general note: Tetrazolium dyes change colour on reduction, which living cells bring about.

A further assay concerns HCT-116. In words: Cell cycle arrest in human HCT116 cells assessed as accumulation at S-phase at GI50 by tritiated thymidine incorporation assay. The format is functional, cell-based. In general terms: Uptake of a labelled nucleoside into DNA is a usual measure of proliferation.
The nature of assay [3]: Inhibition of calf DNA polymerase alpha assessed as inhibition of incorporation of dTTP into poly(dA)/oligo(dT)18 after 60 mins. Also noted: species or system Bos taurus. An outline of the steps: as §1
The subject of the next assay is Oryza sativa. The experiment in a line: Inhibition of rice cv. Nipponbare recombinant C-terminal-His6-tagged DNA polymerase lambda expressed in Escherichia coli assessed as inhibition of incorporation of dTTP into activated DNA primer after 60 mins.
The next assay has as its target T2, DNA polymerase lambda (Homo sapiens, UniProt Q9UGP5).
T2 sequence (Q9UGP5 whole entry): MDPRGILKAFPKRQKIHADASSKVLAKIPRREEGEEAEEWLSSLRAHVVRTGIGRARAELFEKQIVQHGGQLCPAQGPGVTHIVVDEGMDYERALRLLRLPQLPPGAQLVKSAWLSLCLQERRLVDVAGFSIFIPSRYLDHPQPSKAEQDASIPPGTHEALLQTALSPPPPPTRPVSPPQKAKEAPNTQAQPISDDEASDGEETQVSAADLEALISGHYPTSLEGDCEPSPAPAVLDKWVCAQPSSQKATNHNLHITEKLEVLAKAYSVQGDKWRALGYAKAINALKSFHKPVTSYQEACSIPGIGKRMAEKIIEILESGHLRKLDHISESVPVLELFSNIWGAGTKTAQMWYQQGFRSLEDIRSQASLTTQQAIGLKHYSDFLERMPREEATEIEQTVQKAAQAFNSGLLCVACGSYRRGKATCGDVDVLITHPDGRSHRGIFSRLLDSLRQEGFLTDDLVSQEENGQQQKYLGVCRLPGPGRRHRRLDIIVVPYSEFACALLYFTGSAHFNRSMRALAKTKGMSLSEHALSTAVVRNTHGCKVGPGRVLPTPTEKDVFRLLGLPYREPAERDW
The experiment in a line: Inhibition of human recombinant His-tagged DNA polymerase lambda expressed in Escherichia coli assessed as inhibition of incorporation of dTTP into poly(dA)/oligo(dT)18 after 60 mins. An outline of the steps:
as §1

The subject of assay [4] is Brassica oleracea var. botrytis. The experiment in a line: Inhibition of cauliflower DNA polymerase alpha assessed as inhibition of incorporation of dTTP into activated DNA primer after 60 mins.
The species entered for another assay is Bos taurus. In words: Competitive inhibition of calf DNA polymerase alpha using dTTP as substrate up to 30 uM by Lineweaver-Burk plot analysis. An outline of the steps: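 Kinetics ran in the standard pol assay at 37 °C for 60 min. Either poly(dA)/oligo(dT)18 (A/T = 2/1) or dTTP was varied, with inhibitor at 0, 10, 20 and 30 μM. Km and Vmax came from Lineweaver–Burk plots and Ki from Dixon plots. Pol α was purified from calf thymus by immunoaffinity chromatography.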

The source made the active and inactive calls. The rule behind the calls is not given here.

For orientation: IC50 means the concentration needed to halve the response being measured. By GI50 is commonly meant the concentration giving 50% growth inhibition. Low values mean greater sensitivity of the cells, high ones lower sensitivity of the cells. As to `Cc1cc(O)cc(O)c1C(=O)O[C@H]1[C@@H]2COC(/C=C/CO)=CC2=CC(=O)[C@@]1(C)O` [PINOPHILIN B], the IC50 is greater than 200 µM in assay [1], greater than 200 µM in assay [2], 89.5 µM in assay [3] and greater than 200 µM on DNA polymerase lambda. The same molecule registered a GI50 in the assay on A549 of 93.1 µM. In addition, the result in the assay on HCT-116 was Active. Also, the inhibition entry (in the assay on Oryza sativa; in assay [4]) was “inactive” in each case.
For `C/C=C/C1=CC2=CC(=O)[C@@](C)(O)[C@@H](OC(=O)c3c(C)cc(O)cc3O)[C@@H]2CO1`, the IC50 in assay [1] is greater than 200 µM; in assay [2], greater than 200 µM; in assay [3], 63.2 µM; at DNA polymerase lambda, greater than 200 µM. Moreover, halving of growth in the assay with A549 (GI50) required 65.7 µM. Further, the outcome in the assay with HCT-116 was Active. The inhibition result (with Oryza sativa; in assay [4]) was “inactive” throughout.
Regarding `C/C=C/C1=CC2=CC(=O)[C@@](C)(OC(=O)c3c(C)cc(O)cc3O)[C@@H](O)[C@@H]2CO1` [PINOPHILIN A], the IC50 in assay [1] was greater than 200 µM; in assay [2] it was greater than 200 µM; in assay [3], 49.1 µM; on DNA polymerase lambda, greater than 200 µM. The molecule further yielded a GI50 in the assay on A549 of 52.5 µM. The outcome in the assay with HCT-116 was Active. Besides, the inhibition entry (in the assay on Oryza sativa; in [4]) was “inactive” throughout. In the assay listed under Bos taurus, the inhibition result is “Active”.
